Test results taken from ChEMBL document CHEMBL1153870, “Synthesis of glycose carbamides and evaluation of the induction of erythroid differentiation of human erythroleukemic K562 cells” (Eur J Med Chem, 2009).

Tests used:
[1] = test system: K562; assay: Induction of erythroid differentiation in human K562 cells assessed as benzidine-positive cells after 6 days; assay type: functional; set-up: concentration or dose not given beside the values
Outline: (§1)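 K562 cells were seeded at 30,000 cells/mL in medium with 10% FBS and antibiotics, then exposed to compounds at the indicated concentrations for a 6-day induction period. Hemoglobin-containing cells were scored by benzidine staining and expressed as % benzidine-positive cells. Values are mean ± SD of three independent experiments.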

[2] = test system: K562; assay: Antiproliferative activity against human K562 cells; assay type: functional, cell-based
Outline: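 K562 cells were seeded at 30,000 cells/mL in medium with 10% FBS, penicillin and streptomycin. They were cultured with or without test compounds at the indicated concentrations. Cell number per mL was counted with a Coulter counter on different days after culture set-up.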

[3] = test system: K562; assay: Induction of erythroid differentiation in human K562 cells assessed as benzidine-positive cells at 0.5 mM after 6 days; assay type: functional; outline: as §1
[4] = test system: K562; assay: Induction of erythroid differentiation in human K562 cells assessed as benzidine-positive cells at 20 mM after 6 days; assay type: functional; outline: as §1
[5] = test system: K562; assay: Induction of erythroid differentiation in human K562 cells assessed as benzidine-positive cells at 0.75 mM after 6 days; assay type: functional
Outline: (§2)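 Erythroid induction was measured with compound combined with a sub-optimal concentration of ara-C. K562 cells were seeded at 30,000 cells/mL in medium with 10% FBS and antibiotics and co-treated for 6 days. Read-out was % benzidine-positive (hemoglobin-containing) cells, given as mean ± SD of three independent experiments.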

[6] = test system: K562; assay: Induction of erythroid differentiation in human K562 cells assessed as benzidine-positive cells at 8 mM after 6 days; assay type: functional; outline: as §2
[7] = test system: K562; assay: Induction of erythroid differentiation in human K562 cells assessed as benzidine-positive cells at 0.1 mM after 6 days; assay type: functional; outline: as §1
[8] = test system: K562; assay: Induction of erythroid differentiation in human K562 cells assessed as benzidine-positive cells at 1 mM after 6 days; assay type: functional; outline: as §1
[9] = test system: K562; assay: Induction of erythroid differentiation in human K562 cells assessed as benzidine-positive cells at 5 mM after 6 days; assay type: functional; outline: as §1
[10] = test system: K562; assay: Induction of erythroid differentiation in human K562 cells assessed as benzidine-positive cells at 500 mM after 6 days; assay type: functional; conditions: in the assay text read “500 nM” for “500 mM”; outline: as §1

Row | IC50 [2] | SMILES | Activity [1] | also measured
1 | 500 µM | CCCC(=O)N[C@@H]1[C@H]2OC(C)(C)O[C@H]2O[C@@H]1[C@H](O)CO | 20% | Activity [3]: 35%
2 | 2500 µM | COc1ccc(C(=O)N[C@H]2[C@H]3OC(C)(C)O[C@H]3O[C@@H]2[C@H](O)CO)cc1 | 24% | –
3 | 500 µM | CC#CC(=O)N[C@@H]1[C@H]2OC(C)(C)O[C@H]2O[C@@H]1[C@H]1COC(C)(C)O1 | 19% | –
4 | 5000 µM | CC(C)CC(=O)N[C@@H]1[C@H]2OC(C)(C)O[C@H]2O[C@@H]1[C@H](O)CO | 25% | –
5 | 10000 µM | CCCCCC(=O)N[C@@H]1[C@H]2OC(C)(C)O[C@H]2O[C@@H]1[C@H](O)CO | 28% | –
6 | 1000 µM | CC1(C)O[C@H]2O[C@H]([C@H]3COC(C)(C)O3)[C@@H](NC(=O)C3CCCC3)[C@H]2O1 | 21% | –
7 | 20000 µM | CC1(C)O[C@H]2O[C@H]([C@H](O)CO)[C@@H](NC(=O)C(C)(C)C)[C@H]2O1 | 25% | Activity [4]: 40%
8 | – | CC1(C)O[C@H]2O[C@H]([C@H]3COC(C)(C)O3)[C@@H](NC(=O)CCc3ccccc3)[C@H]2O1 | – | Activity [5]: 49%
9 | – | COc1ccc(OC)c(CC(=O)N[C@H]2[C@H]3OC(C)(C)O[C@H]3O[C@@H]2[C@H]2COC(C)(C)O2)c1 | – | Activity [3]: 50%
10 | – | CC(C)C(=O)N[C@H]1[C@H]2OC(C)(C)O[C@H]2O[C@@H]1[C@H](O)CO | – | Activity [6]: 66%
11 | 250 µM | CO[C@@H]1O[C@H](CNC(=O)C2CC2)[C@@H]2OC(C)(C)O[C@@H]2[C@H]1O | 27% | –
12 | 30000 µM | CCC(=O)N[C@@H]1[C@H]2OC(C)(C)O[C@H]2O[C@@H]1[C@H](O)CO | 20% | –
13 | 5000 µM | CCCCC(=O)N[C@@H]1[C@H]2OC(C)(C)O[C@H]2O[C@@H]1[C@H](O)CO | 18% | –
14 | 7500 µM | CCC(=O)N[C@H]1[C@H]2OC(C)(C)O[C@H]2O[C@@H]1[C@H]1COC(C)(C)O1 | 19% | –
15 | 5000 µM | CC(C)(C)CC(=O)N[C@@H]1[C@H]2OC(C)(C)O[C@H]2O[C@@H]1[C@H](O)CO | 15% | –
16 | 20000 µM | CCCC(=O)N[C@H]1[C@H]2OC(C)(C)O[C@H]2O[C@@H]1[C@H](O)CO | 20% | Activity [4]: 40%
17 | – | CC1(C)O[C@H]2O[C@H]([C@H](O)CO)[C@@H](NC(=O)c3ccc(-c4ccccc4)cc3)[C@H]2O1 | – | Activity [7]: 33%
18 | – | COc1cccc(CC(=O)N[C@H]2[C@H]3OC(C)(C)O[C@H]3O[C@@H]2[C@H]2COC(C)(C)O2)c1 | – | Activity [8]: 43%
19 | – | CC1(C)O[C@H]2O[C@H]([C@H](O)CO)[C@H](NC(=O)C(C)(C)C)[C@H]2O1 | – | Activity [9]: 68%
20 | 100 µM | CCCC(=O)NC[C@H]1O[C@H](OC)[C@H](O)[C@H]2OC(C)(C)O[C@H]21 | 18% | –
21 | 2000 µM | CCCC(=O)O [BUTYRIC ACID] | 32.5% | –
22 | – | Nc1ccn([C@@H]2O[C@H](CO)[C@@H](O)[C@@H]2O)c(=O)n1 [CYTARABINE] | 78% | Activity [10]: 22%
23 | 0.1 µM | CO[C@H](C(=O)[C@@H](O)[C@@H](C)O)[C@@H]1Cc2cc3cc(O[C@H]4C[C@@H](O[C@@H]5C[C@@H](O)[C@H](O)[C@@H](C)O5)[C@H](O)[C@@H](C)O4)c(C)c(O)c3c(O)c2C(=O)[C@H]1O[C@H]1C[C@@H](O[C@@H]2C[C@@H](O)[C@@H](O[C@@H]3C[C@](C)(O)[C@H](O)[C@@H](C)O3)[C@@H](C)O2)[C@H](O)[C@@H](C)O1 [PLICAMYCIN] | 86% | –
24 | 1000 µM | CO[C@H]1C[C@@H]2CC[C@@H](C)[C@@](O)(O2)C(=O)C(=O)N2CCCC[C@H]2C(=O)O[C@H]([C@H](C)C[C@@H]2CC[C@@H](O)[C@H](OC)C2)CC(=O)[C@H](C)/C=C(\C)[C@@H](O)[C@@H](OC)C(=O)[C@H](C)C[C@H](C)/C=C/C=C/C=C/1C [SIROLIMUS] | 75.5% | –
